Rows were chosen to be rich in hits. Some 1.3% of all compounds tested hit in one or more screens of this group.
CAL PDZ FP-1 – blocks peptide binding to human CAL PDZ domain | AID 504414 | Q9HD26 | inhibition, % at 20 µM | purified CAL PDZ, TMR-peptide fluorescence polarization, 1 h | 330,000 tested, 0.02% active;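 active = highest replicate inhibition of at least 40%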
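Test system: tagged CAL PDZ domain / Buffer or medium: sodium phosphate/NaCl buffer pH 7.4 with TCEP, IgG, Thesit / Reagent: TMR-labelled reporter peptide T*-PRC34 bound in PDZ groove / Compound dosing: single point, 20 µM / Schedule: 1 h incubation at room temperature before polarization reading / Technique: fluorescence polarization (mP) / Benchmarks: unlabelled peptide, DMSO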
CAL PDZ FP-2 – CAL PDZ (human) peptide binding inhibition. Q9HD26. purified CAL PDZ, TMR-peptide fluorescence polarization, 1 h. inhibition, % at 24.9 µM. 300,000 tested, 0.92% active. AID 602252;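 active = mean inhibition of at least 30% with at least half of replicates also reaching 30%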
LANA DNA inh – blocks KSHV LANA C-terminal domain binding to DNA; AID 504423; inhibition, % at 9 µM; MBP-C-LANA/FAM-LBS DNA binding, fluorescence polarization; 340,000 tested, 0.078% active;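 active = highest replicate inhibition at or above 60% at 9 µM, even if other replicates fall short; inactive = all replicates below 60% inhibition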
Keap1-Nrf2 PPI – Keap1-Nrf2 (human) interaction inhibition | Q14145 | Keap1 Kelch-Nrf2 peptide fluorescence polarization, 1536-well | inhibition, % at 9.4 µM | 340,000 tested, 0.15% active | AID 504523; in the data active = inhibition above about 12%;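 also: human Keap1 Kelch domain with fluorescein labeled Nrf2 9mer peptide probe; higher means more block of Keap1 binding to Nrf2 peptide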
Target sequence (Q14145 whole entry, looked up, the tested form may be a part): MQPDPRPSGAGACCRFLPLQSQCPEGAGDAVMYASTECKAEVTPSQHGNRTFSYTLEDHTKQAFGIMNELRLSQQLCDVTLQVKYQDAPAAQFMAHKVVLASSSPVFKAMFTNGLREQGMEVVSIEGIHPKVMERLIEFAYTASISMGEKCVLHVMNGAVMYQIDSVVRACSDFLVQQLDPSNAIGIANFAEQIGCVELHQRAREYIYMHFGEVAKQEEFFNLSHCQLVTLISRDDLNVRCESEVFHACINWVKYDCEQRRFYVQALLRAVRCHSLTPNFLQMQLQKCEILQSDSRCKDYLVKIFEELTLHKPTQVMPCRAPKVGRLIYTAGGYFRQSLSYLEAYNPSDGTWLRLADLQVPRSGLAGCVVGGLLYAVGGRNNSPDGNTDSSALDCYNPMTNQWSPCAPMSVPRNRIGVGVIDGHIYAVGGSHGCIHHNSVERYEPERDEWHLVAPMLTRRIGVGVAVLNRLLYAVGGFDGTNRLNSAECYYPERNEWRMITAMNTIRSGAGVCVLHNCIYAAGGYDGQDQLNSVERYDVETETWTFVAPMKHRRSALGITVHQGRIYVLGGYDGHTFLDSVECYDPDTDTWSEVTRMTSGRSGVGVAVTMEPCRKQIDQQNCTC
RTF Ca sens inh – cardiac RTF calcium desensitization; 340,000 tested, 0.12% active; AID 493244; P19429+P45379; inhibition, % at 7.15 µM; IANBD-labeled cardiac RTF, Ca2+ fluorescence;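 active = inhibition above the mean inhibition of all tested compounds plus 3 SD, cut at about 17% in these data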;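 also: assay run at fixed EC70 calcium of 1.6 mM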
RTF Ca sens act – cardiac RTF calcium sensitization | 340,000 tested, 0.24% active | IANBD-labeled TnC RTF fluorescence at EC20 calcium; 0% EC20 calcium, 100% full calcium | P19429+P45379 | AID 493008 | activation, % at 7.2 µM;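 active = activation above the mean over all tested compounds plus 3 SD, cut at about 30% in these data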;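 also: rise in fluorescence read as greater calcium sensitivity of cardiac thin filaments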
A number is an active result; i = inactive; nt = no result given.

SMILES	CAL PDZ FP-1	CAL PDZ FP-2	LANA DNA inh	Keap1-Nrf2 PPI	RTF Ca sens inh	RTF Ca sens act
CCC(CC)C(=O)NCCc1ccc(OC)c(OC)c1	i	60	i	i	i	i
O=C(N/N=C/c1ccc(-c2ccccc2C(=O)O)o1)c1cccs1	i	i	i	i	i	i
CCCN1C(=O)/C(=C/c2ccc(N3CCOCC3)cc2)NC1=S	i	nt	i	i	i	i
O=C(O)Cc1sc(=O)[nH]c1O	i	nt	i	i	i	i
O=c1cc(Cl)nc2ccccn12	i	37.7	i	i	i	i
COc1ccc(C)cc1Nc1n[n+](-c2ccccc2)c(-c2cc([N+](=O)[O-])cc(OC)c2O)s1	i	i	i	i	i	46
O=S(=O)(NCC1(N2CCOCC2)CCCCC1)c1ccc(F)c(F)c1F	i	i	i	i	i	i
Cc1cc(C)c(S(=O)(=O)c2ccccc2Cl)c(=O)[nH]1	i	i	i	i	i	i
CCC/C(O)=C1\C(=O)CC(C)(C)CC1=Nc1ccc(OC)cc1OC	i	60.1	i	i	i	i
NC1=NC(c2cccc(Cl)c2)N(CCc2ccc(F)cc2)C(N)=N1 (centres undefined)	i	i	i	i	i	i
Cc1ccccc1Nc1ccc2nonc2c1[N+](=O)[O-]	nt	i	i	i	i	i
CC1=NC(C)(C)Cc2cc(C)c(C)cc21	i	54	i	i	i	i
O=C(CN1CCN(C/C=C/c2ccccc2)CC1)NC(=O)NC1CCCCC1	nt	72.2	i	i	i	i
O=C(O)c1ccccc1-c1ccc(/C=C/c2cc(C(F)(F)F)[nH]c(=O)n2)o1	i	i	i	i	i	727.4
COc1cc(OC)cc(C(=O)NC(C(=O)Nc2ccc(N3CCOCC3)cc2)C(C)C)c1 (centres undefined)	i	i	i	i	i	i
CCOc1ccc2cc(S(=O)(=O)N3CCCCC3)ccc2c1	i	60.3	i	i	i	i
Cc1[nH]c2ccccc2c1C(=O)CCl	i	63	i	i	i	i
COc1cc(COCC(O)CN2CCOCC2)cc(OC)c1OC (centres undefined)	i	56.1	i	i	i	i
COc1ccccc1CNC(=O)COC(=O)CC1CC2CCC1C2 (centres undefined)	i	80	i	i	i	i
O=C(O)/C=C/C(=O)Nc1ccc2c(c1)C(=O)c1ccccc1C2=O	i	98	i	i	i	i
CN(C)CCCCOc1ccc(Br)cc1Cl	i	83.5	i	i	i	i
Cc1cnc(NC(=O)c2cc(-c3ccccc3)nn2-c2ccccc2)s1	i	i	i	i	i	i
CCN(CC)c1ccc(/C=C2\SC(N)=NC2=O)cc1	i	nt	i	i	i	33.1
CCOC(=O)C1=C(C)C/C(=N\NC(=O)c2ccccc2O)CC1	i	86	i	i	i	i
CCN(CC)S(=O)(=O)c1ccc(N2CCOCC2)c(NC(=O)c2cc([N+](=O)[O-])ccc2Cl)c1	i	40	i	i	i	i
SMILES	CAL PDZ FP-1	CAL PDZ FP-2	LANA DNA inh	Keap1-Nrf2 PPI	RTF Ca sens inh	RTF Ca sens act
CC(OC(=O)/C(C#N)=C/c1ccc(N(C)C)cc1)C(=O)N(C)Cc1ccccc1 (centres undefined)	i	i	i	i	i	30
CC(=O)Nc1ccc(S(=O)(=O)NCCC(=O)Nc2cc(C)ccn2)cc1	i	30	i	i	i	i
O=C1Nc2ccc(C(=O)O)c(O)c2C1=O	i	i	i	i	i	i
N#Cc1ccc2c(c1)nc1ccccn12	i	i	i	i	i	i
CCOC(=O)c1c[nH]c2ccc3ccccc3c2c1=O	i	54	i	i	i	i
COC(=O)C=C1CCC2C3CC(F)C4(O)CC(=O)CCC4(C)C3C(=O)CC12C (centres undefined)	i	i	i	i	i	i
C=CCn1c(C)c(/C=C/c2cc[n+](C)cc2)c2ccccc21	i	i	i	i	i	114
CCOc1ccc(-n2ccc(=O)c(C(=O)O)n2)cc1	nt	i	i	i	i	i
Cc1ccc(S(=O)(=O)NCCC(=O)NC(C)CCc2ccccc2)cc1 (centres undefined)	i	70.9	i	i	i	i
CS(=O)(=O)Nc1ccc(C2=NN(C(=O)c3ccco3)C(c3ccccc3)C2)cc1 (centres undefined)	i	i	i	i	i	i
O=C(NN=C1CCN(Cc2ccccc2)CC1)c1ccccc1O	i	i	i	i	i	i
COc1ccccc1CC(=O)Nc1cccc(C)n1	i	58	i	i	i	i
CC1CCCCN1C(=O)c1cccc(NC(=O)c2ccccc2)c1 (centres undefined)	i	76	i	i	i	i
CC(=O)N1c2ccc(S(=O)(=O)N3CCC(C(=O)NC4CCCCC4)CC3)cc2CC1C (centres undefined)	i	63.5	i	i	i	i
CCCn1c(O)c(N=NC(=O)CNC(=O)/C=C/c2ccc(OC)cc2)c2ccccc21	i	i	i	i	i	i
COc1ccc(/C=C/C(=O)OCC(=O)N2CCCCCC2)cc1OC	i	i	i	i	i	i
Cc1n[nH]c(=O)c2c(NC(=O)COC(=O)/C=C/c3cccc(C(F)(F)F)c3)oc(C)c12	i	i	i	i	i	i
N#C/C(=C\c1ccccn1)c1nc2ccccc2s1	i	i	i	i	i	60
Cc1c(Br)cnn1C(C)C(=O)N1CCN(c2ccccc2F)CC1 (centres undefined)	i	i	i	i	i	i
O=C(Nc1ccccc1)c1cccc(NC(=O)c2ccco2)c1	i	i	i	i	i	i
Cn1cnnc1SCC(=O)Nc1ccc(OCc2ccccc2)cc1	i	41	i	i	i	i
CC(C)=CCC/C(C)=C/CC/C(C)=C/COc1ccc2ccc(=O)oc2c1	i	i	i	i	i	i
CCS(=O)(=O)N1CCN=C1SC(C)c1ccccc1 (centres undefined)	i	i	i	i	i	i
O=c1cc(-c2ccccc2F)nc(-c2ccccc2F)o1	i	34.0	i	i	i	i
COC(=O)C1(CCSC)NC(c2ccc(O)cc2)C2C(=O)N(c3ccc(F)cc3)C(=O)C21 (centres undefined)	i	i	i	i	i	i
CC(C)(C)C(=O)NNC(=O)C1CC1(c1ccccc1)c1ccccc1 (centres undefined)	i	35	i	i	i	i
CCOC(=O)C1CCN(c2ccc(-c3cccs3)nn2)CC1	nt	93.2	i	i	i	i

Assay outcomes deposited in PubChem BioAssay by several laboratories.
